Measurements: the EternaBench riboswitch data

System: MS2 coat protein
Assay: apparent Kd, MS2 coat protein; higher = weaker binding; RNA-MaP array; FMN 200 µM where present
Outline: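 Stalled E. coli RNA polymerase transcribed the designs on Illumina sequencing-chip clusters. SNAP-549-labelled MS2 coat protein was titrated from 0.7 or 1.5 nM, doubling to 3 µM, without and then with constant ligand, in 100 mM Tris-HCl pH 7.5, 80 mM KCl, 4 mM MgCl2, BSA, DTT, yeast tRNA and Tween-20. Per-cluster binding curves were fitted to green signal normalised to red-channel RNA signal and control-cluster median Fmax. The apparent Kd is the median of the filtered fits.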

[1] = designed as: ON switch for flavin mononucleotide, no ligand
[2] = ligand present: flavin mononucleotide, designed as: ON switch for flavin mononucleotide
[3] = designed as: OFF switch for flavin mononucleotide, no ligand
[4] = ligand present: flavin mononucleotide, designed as: OFF switch for flavin mononucleotide

Sequence	apparent Kd [1]	apparent Kd [2]	apparent Kd [3]	apparent Kd [4]
GUAGCUAUCGGAGGAUAUUCAUACCGGAAACGGACAUGAGGAUCACCCAUGUGUCGAAAGCCUUGGGAGAAGGUCGAUAGCUAC	260 nM	87.4 nM	–	–
GGAGAACAUGAGGAUCACCCAUGUGGAUGGGCGCUAGGAUAUGCGAGAGGGUGGAGAGAAGCAGAAGGAGUGGAUA	62.2 nM	54.5 nM	–	–
AUCGGAUUGUAGAAGGGUGACAUGAGGAUCACCCAUGUUCAAAUGCGUUUUUCGGUAAUUGUUCCACAGGAUAUACUGUCCGAG	675 nM	139 nM	–	–
CUCCUCCCGAAGGAUAUCCACGCCAACUUCGUAGGAGAAGGUCGGACAUGAGGAUCACCCAUGUGGCCAUGGUU	–	–	18.5 nM	40.3 nM
CCCAAACUUGGGCUUGGUGGUGCAUAGGAUAUCCUUGAACAUGAGGAUCACCCAUGUACAACUGUGGAGAAGGGUGCAGGGCCU	372 nM	111 nM	–	–
UGGUACAUGGGAGGAUAUGGGUUGAUAACAUGAGGAUCACCCAUGUUAAAUAUGCCUCUUGGCAACUAGAAGGCCCAUGUACCU	512 nM	41.8 nM	–	–
AGCUACGUUUCGUAGCAGUGUCAUCGAGAAGGCUCAGAUACAUGAGGAUCACCCAUGUUAACAUGGGAGGAUAUCGAUGAUACA	65.3 nM	8.4 nM	–	–
UCUGGUCGAGGAUAUACAUGAGGAUCACCCAUGUUGAUCAAGCGACUUCGGUCGCAAUGUAGAAGGCGACCAGA	–	–	627 nM	182 nM
GAUCCUUCUGUUAGGAUAUGCUACGGGCUUCCGCAGCAGAAGGAACAUGAGGAUCACCCAUGUCAAAUAAAAUC	–	–	37.1 nM	168 nM
AAAAGACAUGAGGAUCACCCAUGUUAAAACGUAGGAGGAUAUGUAUGGAAAACAUGCUGUACAGAAGGCCUGUGUC	17.3 nM	17.1 nM	–	–
AAGUCAGCAGGAUAUGCGAUGGUGUACUAGGUAGUUUACCCACAUGAGGAUCACCCAUGUAGAAGGGCUGGCUA	–	–	59.1 nM	148 nM
GCUGCAUAGGCAGGAUAUGCAAUAAUUCGAAUAAAAUAUAACGGAUUAACAUGAGGAUCACCCAUGUAGAAGGGCCUGUGCAGU	–	–	5.73 nM	5.49 nM
AGUCAGAGAGGAUAUACAUGGGAAAAAAAAGUAAGAUCCCUACAUGAGGAUCACCCAUGUAGAAGGCUCUGACA	–	–	28.6 nM	36 nM
AUGUUACAUGAGGAUCACCCAUGUGAGGAUAUGUGUACCCGUAAAAAAGUGUCGGGCCACAGAAGGCAUUUGGA	–	–	47.3 nM	75 nM
CGCUACUACCAGAAGGACAUGAGGAUCACCCAUGUAGGAUAUGGGUUACAAGUUCCUGUGUAAAGAAACUACGCUACGUAUGCG	715 nM	31.7 nM	–	–
AUACUCAUGUAAGGAUAUGCAGCCGAAACGGCUGCAGAAGGUACUAUAAUACAUGAGGAUCACCCAUGUCAAAAUUAAAUAGUU	185 nM	31.7 nM	–	–
ACGACGAAAGUCGAACGAUGAUCGAGAAGGACAUGAGGAUCACCCAUGUCCGCUGUAACAGCCAUGUAGGAUAUCGAUCAUCGA	–	–	3.59 nM	3.83 nM
GUAGCUCCUGACAUGAGGAUCACCCAUGUUCAAUUAUUAAAUCAGGAUAUCGGCUAGAAACUAGCCGAGAAGGGAUAUGCUACU	5.13 nM	5.97 nM	–	–
UCAUUAUAGAUCCAUUUUAACUACAUGAGGAUCACCCAUGUGCAGGAUAUCGAUUGUUUUACUUUCGAGAAGGGCAAAUACAGA	–	–	78 nM	202 nM
CUGAUGUGAGGAUAUCGGGCUACAGCCCUGCUGCUAGCAAACGAGAAGGCACAUGAGGAUCACCCAUGUAAGAA	–	–	24 nM	28.6 nM
ACUAAGGAGGUAGGAUAUUGUGUGGUGGCCGGGCUCCCACGGCGAGCGGCACAAGAAGGAUCCCAACAUGAGGAUCACCCAUGU	48.9 nM	26.1 nM	–	–

Sequence	apparent Kd [1]	apparent Kd [2]	apparent Kd [3]	apparent Kd [4]
AGCUAGUCAGGAUAUGCGUGAAGAAUAAAACAAAUAACAACGCAGAAGGGACAUGAGGAUCACCCAUGUUAGCA	–	–	30.7 nM	19.5 nM
GUAGUGUGAGGAUAUGAUUAAUAGAAGGGAAUGCGACUGCAUCAGAAGGCACAUGAGGAUCACCCAUGUAUGAA	–	–	19.5 nM	29.2 nM
CCCUCAAGCGAGGAUAUAAAUGCGCAUUCGCGGUUAGAAGGCGCUACAUGAGGAUCACCCAUGUAAUAAAAUGG	–	–	68.2 nM	86.4 nM
UUUUACUUAGGAUAUACAUUUUUUUAUUUAUUUAUAAUAUUACAUGAGGAUCACCCAUGUAGAAGGGAGAUUUU	–	–	77 nM	63.4 nM
AUCCUGCGAGGAUAUACAUAGUGACGUCUGUUAGGUCUCAAACAUGAGGAUCACCCAUGUAGAAGGUGCGUCAC	–	–	19.4 nM	18.2 nM
AACCUAUUACAGAAGGCCAGCUACAUGAGGAUCACCCAUGUCGAGUCAUGGAGGAUAUGUAGUAAUUUACUCACAGAUGAGUGC	25.8 nM	5.31 nM	–	–
CUUUGACAUGAGGAUCACCCAUGUGAGGAUAUGAUGCGAUCGUCGAAAGACGAUAGCAUCAGAAGGCACAUAUG	–	–	85.7 nM	238 nM
UGGACCGAGCUAUCGGUUGACUGGGAGGAUAUGACAUGAGGAUCACCCAUGUGGGAUCUAAAUUGUCAGAAGGCUCGAUCUGGG	–	–	258 nM	257 nM
AUUAAUAAGUAGAAGGACGGAGAGUAUGAAGUCGUAGGAUAUACAUAAGACAUGAGGAUCACCCAUGUAUGUAUUUUGGGUAUG	–	–	12.9 nM	12.9 nM
GUGGUCAGACAUGAGGAUCACCCAUGUGGAAUAAAUAAGGAAAAGGAUAUUCAAUAUAGGAUAUAGAAGAAGGUUUGGUUGGUG	74.4 nM	83.4 nM	–	–
AAAAAACAUGAGGAUCACCCAUGUCAGGAUAUCUGUAUUCAAUCCUCGGAUUGAAUACAGAGAAGGGACAAAAA	–	–	37.8 nM	54.6 nM
AUAUUACGAGGAUAUCGUUUUUUUCACAUGAGGAUCACCCAUGUUAUUUAUGUUUCGUUUCGAGAAGGCGUAAGUU	–	–	25 nM	22.1 nM
ACCAAUGGAGGAUAUACAUGAGGAUCACCCAUGUUUAUCCUACAUAGGUGAAAAACAUGUAGAAGGCCAUUGGA	–	–	14.8 nM	13.2 nM
CGCGAACAGGUUAACAUGAGGAUCACCCAUGUGGACUCAUGGUAGGAUAUCGGGAAGGAGGAAACCGAGAAGGGCUGGUGAGCC	634 nM	443 nM	–	–
AUGUAGAACGUAGGAUAUCAAUGAGGAUCACCCUGAGAAGGACGUGAGGACAUGAGGAUCACCCAUGUGGAUCACCCAUGUCAU	–	–	160 nM	134 nM
GCGAUGAUCGAGAAGGCCACUACAUGAGGAUCACCCAUGUCGUGGUGUAUUGGAGGAUAUCGAUCGGCGUCUUAUGAGGAUAUA	–	–	5.17 nM	5.65 nM
GCGUCAGAAUUAAUUGUGACAUACAGAAGGCAAAAGUAAGGAUAAGACAUGAGGAUCACCCAUGUUGAGGAUAUGUAGAGAAUC	–	–	10.7 nM	8.64 nM
GACUGACAUGAGGAUCACCCAUGUAUUCAAACAUGAGGAUAUAUAACACAUCAUCGACGGAUAGAAGGCAUAGAUA	128 nM	124 nM	–	–
CAGUUAAAAGUGAGGUCUUCGACAUGAGGAUCACCCAUGUACGAGGAUAUGUAAUAUACGGUAUAGCAGAAGGCGUAUGGGUGU	–	–	20.9 nM	46.9 nM
GCACAUUUGUAAGGAUAUACUACAUGAGGAUCACCCAUGUGCAUGGAGAUUGUAGAAGGUACAGCAAUAUUGAUUAACGUUAUA	134 nM	77.2 nM	–	–
GUGGAUAGACGCCCACGUGAGACAUGAGGAUCACCCAUGUACAGAAGGUGGAGCGUUAAUGGUGCCAAGGAUAUGUACAUAAGG	–	–	–	5.11 nM
